{"source": "paper PMC5075014", "about": "(Medicinal Chemistry Research, 2016)", "tested_on": "MCF-7 (human breast cancer) cell line", "assay": "WST-1 assay, anticancer activity, breast cancer MCF-7", "type": "cell-based", "conditions": "MCF-7 cell line", "method_in_brief": "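Cells were grown at 37 °C under 5 % CO2 and seeded at 1 × 10^4 cells/well in DMEM with 10 % FCS, streptomycin and penicillin. They were exposed to the test compound at 0–100 μg/mL for 72 h, then given WST-1 for 1 h. Absorbance was read at 450 nm against a background control, with a 600 nm reference. Values are means of at least two independent experiments run in triplicate.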", "data": [{"compound": "CN(C)CCCN1c2ccccc2Sc2cccnc21", "note": "[Prothipendyl, 10-dimethylaminopropyl-1-azaphenothiazine]", "values": [{"measurement": "times less active than the most active diazaphenothiazines", "value": "5-6 times"}]}]}
